In brackets after ≈: the same amount, converted by molar mass.
How the values were obtained:
[1] = Inhibition of bacterial KPC-2 using imipenem as substrate preincubated for 15 mins followed by susbtrate addition and measured after 10 mins by spectrophotometric method; parameters: species or system Bacteria
[2] = Inhibition of bacterial AmpC using nitrocefin as substrate preincubated for 15 mins followed by susbtrate addition and measured after 10 mins by spectrophotometric method; parameters: species or system Bacteria
[3] = Inhibition of bacterial OXA-48 using nitrocefin as substrate preincubated for 15 mins followed by susbtrate addition and measured after 10 mins by spectrophotometric method; parameters: species or system Bacteria
[4] = Inhibition of bacterial VIM-2 using nitrocefin as substrate preincubated for 15 mins followed by susbtrate addition and measured after 10 mins by spectrophotometric method; parameters: species or system Bacteria
Summary of the method: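 Purified β-lactamase inhibition. IC50 values are the average of duplicates unless otherwise indicated.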

[5] = tested on: Klebsiella pneumoniae; test: Inhibition of KPC-2 in Klebsiella pneumoniae assessed as meropenem antibacterial activity at 4 ug/ml after 16 to 20 hrs by CLSI-based microbroth dilution method (Rvb >= […] ug/ml)
[6] = tested on: Klebsiella pneumoniae; test: Inhibition of OXA-48 in Klebsiella pneumoniae assessed as meropenem antibacterial activity at 4 ug/ml after 16 to 20 hrs by CLSI-based microbroth dilution method (Rvb >= […] ug/ml)
[7] = tested on: Klebsiella pneumoniae; test: Inhibition of VIM-4 in Klebsiella pneumoniae assessed as meropenem antibacterial activity at 4 ug/ml after 16 to 20 hrs by CLSI-based microbroth dilution method (Rvb >= […] ug/ml)
[8] = biological target: Beta-lactamase VIM-2 (Pseudomonas aeruginosa) (UniProt Q9K2N0); test: Inhibition of VIM-2 in Pseudomonas aeruginosa assessed as meropenem antibacterial activity at 4 ug/ml after 16 to 20 hrs by CLSI-based microbroth dilution method (Rvb >= […] ug/ml)
[9] = tested on: Klebsiella pneumoniae ATCC BAA-1705; test: Inhibition of KPC-2 in Klebsiella pneumoniae ATCC BAA 1705 assessed as piperacillin antibacterial activity at 16 ug/ml after 16 to 20 hrs by CLSI-based microbroth dilution method (Rvb > […] ug/ml)
[10] = tested on: Klebsiella pneumoniae; test: Inhibition of VIM-27/CTX-M-15/SHV-11/OXA-1 in Klebsiella pneumoniae CDC-0040 assessed as piperacillin antibacterial activity at 16 ug/ml after 16 to 20 hrs by CLSI-based microbroth dilution method
[11] = tested on: Escherichia coli; test: Inhibition of NDM-1/CMY-6/OXA-1 in Escherichia coli CDC-0055 assessed as piperacillin antibacterial activity at 16 ug/ml after 16 to 20 hrs by CLSI-based microbroth dilution method
Summary of the method: (§1)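 MDR β-lactamase-producing Gram-negative clinical isolates. […] MIC was reported as the inhibitor concentration that restores the partner's antibacterial activity.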

[12] = tested on: Klebsiella pneumoniae; test: Inhibition of OXA-232/OXA-9/TEM-1A/CTX-M-15/OXA-1 in Klebsiella pneumoniae CDC-0066 assessed as piperacillin antibacterial activity at 16 ug/ml after 16 to 20 hrs by CLSI-based microbroth dilution method (Rvb > […] ug/ml)
[13] = tested on: Pseudomonas aeruginosa; test: Inhibition of KPC-2/PDC-42 in Pseudomonas aeruginosa CDC-0356 assessed as piperacillin antibacterial activity at 16 ug/ml after 16 to 20 hrs by CLSI-based microbroth dilution method (Rvb > […] ug/ml)
[14] = tested on: Klebsiella pneumoniae; test: Inhibition of KPC-2/SHV12/TEM-1 in Klebsiella pneumoniae CDC-0361 assessed as piperacillin antibacterial activity at 16 ug/ml after 16 to 20 hrs by CLSI-based microbroth dilution method (Rvb > […] ug/ml)
[15] = tested on: Escherichia coli; test: Inhibition of NDM in Escherichia coli CDC-0452 assessed as piperacillin antibacterial activity at 16 ug/ml after 16 to 20 hrs by CLSI-based microbroth dilution method (Rvb > […] ug/ml)
[16] = tested on: Klebsiella pneumoniae ATCC BAA-1705; test: Inhibition of KPC-2 in Klebsiella pneumoniae ATCC BAA 1705 assessed as cefepime antibacterial activity at 8 ug/ml after 16 to 20 hrs by CLSI-based microbroth dilution method; summary of the method: as §1
[17] = tested on: Klebsiella pneumoniae; test: Inhibition of VIM-27/CTX-M-15/SHV-11/OXA-1 in Klebsiella pneumoniae CDC-0040 assessed as cefepime antibacterial activity at 8 ug/ml after 16 to 20 hrs by CLSI-based microbroth dilution method
[18] = tested on: Escherichia coli; test: Inhibition of NDM-1/CMY-6/OXA-1 in Escherichia coli CDC-0055 assessed as cefepime antibacterial activity at 8 ug/ml after 16 to 20 hrs by CLSI-based microbroth dilution method; summary of the method: as §1
[19] = tested on: Klebsiella pneumoniae; test: Inhibition of OXA-232/OXA-9/TEM-1A/CTX-M-15/OXA-1 in Klebsiella pneumoniae CDC-0066 assessed as cefepime antibacterial activity at 8 ug/ml after 16 to 20 hrs by CLSI-based microbroth dilution method (Rvb > […] ug/ml)
[20] = tested on: Pseudomonas aeruginosa; test: Inhibition of KPC-2/PDC-42 in Pseudomonas aeruginosa CDC-0356 assessed as cefepime antibacterial activity at 8 ug/ml after 16 to 20 hrs by CLSI-based microbroth dilution method (Rvb > […] ug/ml)
[21] = tested on: Klebsiella pneumoniae; test: Inhibition of KPC-2/SHV12/TEM-1 in Klebsiella pneumoniae CDC-0361 assessed as cefepime antibacterial activity at 8 ug/ml after 16 to 20 hrs by CLSI-based microbroth dilution method (reference value: […] ug/ml)
[22] = tested on: Escherichia coli; test: Inhibition of NDM in Escherichia coli CDC-0452 assessed as cefepime antibacterial activity after 16 to 20 hrs by CLSI-based microbroth dilution method (reference value: […] ug/ml)
[23] = tested on: Klebsiella pneumoniae ATCC BAA-1705; test: Inhibition of KPC-2 in Klebsiella pneumoniae ATCC BAA 1705 assessed as meropenem antibacterial activity at 4 ug/ml after 16 to 20 hrs by CLSI-based microbroth dilution method (reference value: […] ug/ml)
[24] = tested on: Klebsiella pneumoniae; test: Inhibition of VIM-27/CTX-M-15/SHV-11/OXA-1 in Klebsiella pneumoniae CDC-0040 assessed as meropenem antibacterial activity at 4 ug/ml after 16 to 20 hrs by CLSI-based microbroth dilution method
[25] = tested on: Escherichia coli; test: Inhibition of NDM-1/CMY-6/OXA-1 in Escherichia coli CDC-0055 assessed as meropenem antibacterial activity at 4 ug/ml after 16 to 20 hrs by CLSI-based microbroth dilution method (reference value: […] ug/ml)
[26] = tested on: Klebsiella pneumoniae; test: Inhibition of OXA-232/OXA-9/TEM-1A/CTX-M-15/OXA-1 in Klebsiella pneumoniae CDC-0066 assessed as meropenem antibacterial activity at 4 ug/ml after 16 to 20 hrs by CLSI-based microbroth dilution method (reference value: […] ug/ml)
[27] = tested on: Pseudomonas aeruginosa; test: Inhibition of KPC-2/PDC-42 in Pseudomonas aeruginosa CDC-0356 assessed as meropenem antibacterial activity at 4 ug/ml after 16 to 20 hrs by CLSI-based microbroth dilution method (reference value: […] ug/ml)
[28] = tested on: Klebsiella pneumoniae; test: Inhibition of KPC-2/SHV12/TEM-1 in Klebsiella pneumoniae CDC-0361 assessed as meropenem antibacterial activity at 4 ug/ml after 16 to 20 hrs by CLSI-based microbroth dilution method (reference value: […] ug/ml)
[29] = tested on: Escherichia coli; test: Inhibition of NDM in Escherichia coli CDC-0452 assessed as meropenem antibacterial activity at 4 ug/ml after 16 to 20 hrs by CLSI-based microbroth dilution method (reference value: […] ug/ml)
[30] = tested on: Pseudomonas aeruginosa; test: Inhibition of VIM in Pseudomonas aeruginosa CDC-0457 assessed as cefepime antibacterial activity at 8 ug/ml after 16 to 20 hrs by CLSI-based microbroth dilution method
[31] = tested on: Pseudomonas aeruginosa; test: Inhibition of VIM in Pseudomonas aeruginosa CDC-0457 assessed as meropenem antibacterial activity at 4 ug/ml after 16 to 20 hrs by CLSI-based microbroth dilution method
[32] = tested on: Pseudomonas aeruginosa; test: Inhibition of VIM in Pseudomonas aeruginosa CDC-0457 assessed as piperacillin antibacterial activity at 16 ug/ml after 16 to 20 hrs by CLSI-based microbroth dilution method

O=C(C[C@H]1CC[C@H](N2CCNCC2)CC1)N[C@H]1Cc2cccc(C(=O)O)c2OB1O
IC50 [1]: 20 nM | IC50 [2]: 3 nM | IC50 [3]: 1520 nM | IC50 [4]: 1500 nM | MIC [5]: 4 µg/mL (≈ 9.63 µM) | MIC [6]: 16 µg/mL (≈ 38.5 µM) | MIC [7]: 32 µg/mL (≈ 77.1 µM) | MIC [8]: 16 µg/mL (≈ 38.5 µM)

N[C@H]1CC[C@H](CC(=O)N[C@H]2Cc3cccc(C(=O)O)c3OB2O)CC1
IC50 [1]: 30 nM | IC50 [2]: 30 nM | IC50 [3]: 2240 nM | IC50 [4]: 150 nM | MIC [5]: 2 µg/mL (≈ 5.78 µM) | MIC [6]: 2 µg/mL (≈ 5.78 µM) | MIC [7]: 2 µg/mL (≈ 5.78 µM) | MIC [8]: 2 µg/mL (≈ 5.78 µM) | MIC [9]: 4 µg/mL (≈ 11.6 µM) | MIC [10]: > 16 µg/mL | MIC [11]: > 16 µg/mL | MIC [12]: > 16 µg/mL | MIC [13]: 4 µg/mL (≈ 11.6 µM) | MIC [14]: 2 µg/mL (≈ 5.78 µM) | MIC [15]: > 16 µg/mL | MIC [16]: 0.125 µg/mL (≈ 0.361 µM) | MIC [17]: > 16 µg/mL | MIC [18]: > 16 µg/mL | MIC [19]: 4 µg/mL (≈ 11.6 µM) | MIC [20]: 4 µg/mL (≈ 11.6 µM) | MIC [21]: 0.015 µg/mL (≈ 0.0433 µM) | MIC [22]: 4 µg/mL (≈ 11.6 µM) | MIC [23]: 0.015 µg/mL (≈ 0.0433 µM) | MIC [24]: > 16 µg/mL | MIC [25]: 8 µg/mL (≈ 23.1 µM) | MIC [26]: 8 µg/mL (≈ 23.1 µM) | MIC [27]: 4 µg/mL (≈ 11.6 µM) | MIC [28]: 0.015 µg/mL (≈ 0.0433 µM) | MIC [29]: 8 µg/mL (≈ 23.1 µM) | MIC [30]: 2 µg/mL (≈ 5.78 µM) | MIC [31]: > 16 µg/mL | MIC [32]: > 16 µg/mL

NCCCN[C@H]1CC[C@H](CC(=O)N[C@H]2Cc3cccc(C(=O)O)c3OB2O)CC1
IC50 [1]: 70 nM | IC50 [2]: 5 nM | IC50 [3]: 664 nM | IC50 [4]: 82 nM | MIC [5]: 0.5 µg/mL (≈ 1.24 µM) | MIC [6]: 8 µg/mL (≈ 19.8 µM) | MIC [7]: 4 µg/mL (≈ 9.92 µM) | MIC [8]: 0.25 µg/mL (≈ 0.62 µM)

O=C(O)CN[C@H]1CC[C@H](CC(=O)N[C@H]2Cc3cccc(C(=O)O)c3OB2O)CC1
IC50 [1]: 19 nM | IC50 [2]: 6 nM | IC50 [3]: 3140 nM | IC50 [4]: 2400 nM | MIC [5]: 4 µg/mL (≈ 9.9 µM) | MIC [6]: 8 µg/mL (≈ 19.8 µM) | MIC [7]: 32 µg/mL (≈ 79.2 µM) | MIC [8]: 16 µg/mL (≈ 39.6 µM)

NCC(=O)N[C@H]1CC[C@H](CC(=O)N[C@H]2Cc3cccc(C(=O)O)c3OB2O)CC1
IC50 [1]: 34 nM | IC50 [2]: 6 nM | IC50 [3]: 355 nM | IC50 [4]: 594 nM | MIC [5]: 2 µg/mL (≈ 4.96 µM) | MIC [6]: 8 µg/mL (≈ 19.8 µM) | MIC [7]: 8 µg/mL (≈ 19.8 µM) | MIC [8]: 8 µg/mL (≈ 19.8 µM)

N[C@H]1CC[C@@H](CC(=O)N[C@H]2Cc3cccc(C(=O)O)c3OB2O)CC1
IC50 [1]: 120 nM | IC50 [2]: 5 nM | IC50 [3]: 18000 nM | IC50 [4]: 1670 nM | MIC [5]: 2 µg/mL (≈ 5.78 µM) | MIC [6]: 16 µg/mL (≈ 46.2 µM) | MIC [7]: 32 µg/mL (≈ 92.4 µM) | MIC [8]: 32 µg/mL (≈ 92.4 µM)

NC[C@H]1CC[C@H](CC(=O)N[C@H]2Cc3cccc(C(=O)O)c3OB2O)CC1
IC50 [1]: 100 nM | IC50 [2]: 25 nM | IC50 [3]: 1800 nM | IC50 [4]: 1600 nM | MIC [5]: 1 µg/mL (≈ 2.78 µM) | MIC [6]: 2 µg/mL (≈ 5.55 µM) | MIC [7]: 8 µg/mL (≈ 22.2 µM) | MIC [8]: 4 µg/mL (≈ 11.1 µM)

NCCN[C@H]1CC[C@@H](CC(=O)N[C@H]2Cc3cccc(C(=O)O)c3OB2O)CC1
IC50 [1]: 30 nM | IC50 [2]: 35 nM | IC50 [3]: 670 nM | IC50 [4]: 130 nM | MIC [5]: 8 µg/mL (≈ 20.6 µM) | MIC [6]: 8 µg/mL (≈ 20.6 µM) | MIC [7]: 4 µg/mL (≈ 10.3 µM) | MIC [8]: 0.5 µg/mL (≈ 1.28 µM)
